Screening results: PubChem BioAssay, several laboratories
This is a sample that favours compounds with a hit; in the whole collection about 1.7% have one here.
Rpn11 block – blocks the human proteasome subunit Rpn11; 0.59% of 360,000 active; AID 588493; O00487; inhibition, % at 20 µM; human 26S proteasome, Ub4-pepOG fluorescence polarization; 20S core pre-blocked with epoxomicin;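 active = inhibition at 20 µM, scaled to each plate's controls, above about 33%, limit read from the data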
Target sequence (O00487 whole entry, looked up): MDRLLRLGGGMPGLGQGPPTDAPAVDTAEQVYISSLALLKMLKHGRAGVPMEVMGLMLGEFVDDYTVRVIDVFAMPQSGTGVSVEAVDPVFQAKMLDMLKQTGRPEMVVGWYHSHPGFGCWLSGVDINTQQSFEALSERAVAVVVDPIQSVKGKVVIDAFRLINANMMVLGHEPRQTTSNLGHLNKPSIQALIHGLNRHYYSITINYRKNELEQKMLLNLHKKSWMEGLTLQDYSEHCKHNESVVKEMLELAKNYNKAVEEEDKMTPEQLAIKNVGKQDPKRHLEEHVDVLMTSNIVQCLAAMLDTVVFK
IDE cell inh – inhibitors of human insulin-degrading enzyme in cells. P14735. HEK cells, FAbetaB cleavage, fluorescence polarization. inhibition, % at 5.59 µM. 0.41% of 320,000 active. AID 434962;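 active = percent inhibition above the average of all tested compounds plus 3 SD, set per screening campaign, cut at about 16% in these data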;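 note: IDE supplied by intact live HEK cells; FP after avidin binding of uncleaved biotin substrate so inhibition keeps polarization high; 0% = DMSO wells and 100% = 60 µM reference IDE inhibitor Ii1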
HNF4A DNA FP – change in binding of human HNF4 alpha to DNA; P41235; HNF4a-FITC DNA binding, fluorescence polarization, 1 h; activity change, % at 10 µM; 0.3% of 360,000 active; AID 1224865; in the data active = activity change above about 30%, passing the limit was not always enough
IDE cell activ – boosts human insulin-degrading enzyme activity in HEK cells; P14735; FAbeta-B cleavage, fluorescence polarization; 0% vehicle, 100% cell-free pure enzyme wells; 0.073% of 340,000 active; activation, % at 5.96 µM;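 active = activation above the mean of all tested compounds plus 3 SD, set per screening campaign, cut at about 17% in these data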
TPT1 inhibitor – C. albicans TPT1 enzyme inhibition. 0.81% of 300,000 active. recombinant caTPT1, FP RNA substrate dephosphorylation. inhibition, % at 5 µM;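 active = inhibition above the mean of all tested compounds plus 3 SD, set per screening campaign, cut at about 24% in these data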;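 note: plate controls were DMSO alone for no effect and ferristatin control at 100 nM for full effect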
CSN deneddyl inh – inhibitors of human CSN-mediated cullin deneddylation. 0.38% of 360,000 active. Purified CSN, SCF-Nedd8-OG deneddylation, fluorescence polarization. inhibition, % at 12.5 µM;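 active = pattern-corrected inhibition above about 35%, with an unprinted fluorescence ratio check between 0.5 and 1.5, limit read from the data, passing the limit was not always enough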;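 note: 0% = enzyme with substrate and 100% = substrate without enzyme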
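Assay system: Purified human Csn5 enzyme expressed in HEK293T cells | Amount: Enzyme 0.24 nM | Measured by: Fluorescence polarization readout | Medium: Tris/NaCl/DTT buffer, pH 7.5 | Compound dosing: One concentration, 12.5 µM, 0.25% DMSO | Times: 90 min incubation of compound, enzyme and substrate at room temperature | Control set: no-enzyme wells high, enzyme-with-substrate wells low | Read-out: % inhibition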
caTPT1 confirm – TPT1 (C. albicans) inhibition, confirmation. shares compounds with TPT1 inhibitor. recombinant caTPT1, fluorescence polarization, RNase T1 coupled. inhibition, % at 5 µM. 74% of 2,400 active. AID 2149;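 active = inhibition above the primary screen limit, the mean inhibition of all tested compounds plus 3 SD, cut at about 25% in these data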
RNase T1 inh – counter-screen for TPT1 inhibitors: inhibitors of Aspergillus oryzae RNase T1. shares compounds with TPT1 inhibitor. RNase T1 cleavage, fluorescence polarization, 1536-well. inhibition, % at 5 µM. 83% of 2,400 active. AID 2153;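 active = inhibition above the solvent-only control well mean plus 3 SD, limit set per screening run, cut at about 23% in these data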;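 note: plate controls were DMSO wells with enzyme for no effect and wells without RNase T1 for full effect; inhibitors block cleavage so intact labeled substrate keeps polarization high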
Target sequence (P00651 whole entry, looked up): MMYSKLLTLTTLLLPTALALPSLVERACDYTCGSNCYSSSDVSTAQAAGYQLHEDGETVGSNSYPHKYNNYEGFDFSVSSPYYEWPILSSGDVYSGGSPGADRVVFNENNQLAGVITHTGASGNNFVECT
* = called active by the depositor; . = not tested or not shown.

SMILES	Rpn11 block	IDE cell inh	HNF4A DNA FP	IDE cell activ	TPT1 inhibitor	CSN deneddyl inh	caTPT1 confirm	RNase T1 inh
Cc1ccc(NC(=O)c2ccc(C)cc2)cc1	-5	-5	1	5	0	-1	.	.
COc1cc([N+](=O)[O-])c2nc(C(=O)O)ccc2c1	4	.	6	4	.	-3	.	.
CCCC#Cc1cnc2c(c1)C(=O)N([C@H](C)CO)C[C@H](C)[C@@H](CN(C)C(=O)CCN1CCCCC1)O2	5	.	1	.	.	3	.	.
CCNC(=S)NNC(=O)c1ccncc1	3	-5	-2	6	0	0	.	.
CC(=O)Nc1ccc(S(=O)(=O)Nc2nc3ccccc3nc2Nc2ccc(N)cc2)cc1	.	13	40	-11	77*	83	62*	69*
Cc1cccc(C)c1NC(=O)C1(C)CCC(=O)N1c1cc(C(C)(C)C)nn1C (stereo not given)	0	.	-2	.	.	-2	.	.
CCN(CC)CCNc1nc(-c2cccs2)c(CC(=O)O)s1	16	4	2	3	29*	0	6	7
Cc1cc(/C=C(/C#N)c2nc3ccccc3[nH]2)c(C)n1-c1cc(C(=O)O)cc(C(=O)O)c1	20	.	-33	-2	.	21	.	.
Cc1cccc(/C=C(\C(=O)C(=O)O)c2ccc3ccccc3n2)c1	14	2	7	-4	16	3	.	.
O=C(CSc1nnc(CN2CCOCC2)n1-c1ccc(Cl)cc1)Nc1ccc2c(c1)OCO2	8	0	0	-2	0	-4	.	.
CCOC(=O)C1=C(C)N=c2s/c(=C/c3ccco3)c(=O)n2C1c1cccc(OC)c1 (stereo not given)	.	5	.	.	31*	.	25*	35*
COc1ccc(NC(=O)C2CCCN2C(=O)Oc2ccccc2)cc1 (stereo not given)	-1	4	-6	7	47*	-7	6	6
COC(=O)c1ccc(-n2cc(-c3ccc(OC)cc3)[nH]c2=S)cc1	30	5	30	1	38*	5	31*	40*
CNc1ccc(Br)cc(C(=O)/C=C/c2ccc(OC)cc2)c1=O	-9	3	-5	-3	53*	24	36*	46*
CCN(CC)c1ccc(/C=C2\SC(=O)N(C(C)C)C2=O)o1	.	8	81	.	178*	0	172*	157*
O=C(O)c1ccc(NS(=O)(=O)/C=C/c2ccccc2)cc1O	1	6	3	4	24*	-3	3	5
O=[N+]([O-])c1cccc(N=Cc2sc3ccccc3c2O)c1	.	2	.	.	3	.	.	.
CC1(C)CC(=O)C2=C(C1)OC(N)=C(C#N)C21CCN(Cc2ccccc2)CC1	-15	1	1	2	27*	-1	22	32*
Cc1ccc2nc(NC(=O)CSCC(=O)OCC(=O)c3ccccc3)sc2c1	2	-6	0	2	30*	-3	9	14
CC(C)(C)OC(=O)N/N=C/c1ccc(N2CCOCC2)s1	.	11	42*	1	26*	0	93*	105*
Cc1cccc(C(=O)NCCN2CCOCC2)c1[N+](=O)[O-]	-3	1	2	28*	-2	1	.	.
O=C(NCc1ccccc1)c1cc(S(=O)(=O)N2CCOCC2)ccc1F	28	-1	17	3	48*	9	40*	52*
CC(=O)NC1=NC(=O)/C(=C/c2cc(C)n(-c3ccc(NC(C)=O)cc3)c2C)S1	.	10	82*	-9	68*	30	102*	109*
